Holding throughout (assay type): functional
For assay [1], the species on record is Rattus norvegicus. The experiment in a line: Tested for drug-discrimination stimulus effect in S-1c trained rats. Put shortly: (§1)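 Male Sprague-Dawley rats (175–200 g) held at about 80% of free-feeding weight were trained on two levers to tell (S)-1c·HCl 1.75 mg/kg from saline. Test drugs were given in 0.9% saline, ip, 30 min before sessions run under extinction. A session ended at 50 presses on one lever, or was scored disrupted if not done within 5 min. %SDL counts nondisrupted rats. ED50 and 95% CI were derived by Litchfield–Wilcoxon.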

Assay [2] is filed under the species Rattus norvegicus. The experiment in a line: Inhibitory concentration against [3H]- 5-HT uptake in crude rat synaptosomes. The conditions noted are these: Brain. Put shortly: (§2)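 Crude synaptosomes from male Sprague-Dawley rat tissue homogenised in ice-cold isotonic sucrose. Preincubated 5 min at 37 °C under aeration with pargyline (final 100 μM), then chilled. Tritiated transmitter added at 10 nM final and uptake run 5 min at 37 °C. Catecholamine buffer had 0.06 mM ascorbate. Filtered and counted by scintillation. 9–10 concentrations in triplicate, 3–4 experiments, four-parameter logistic fit for IC50 ± SEM.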

The species named for assay [3] is Rattus norvegicus. The experiment in a line: Inhibitory concentration against [3H]- NE uptake in crude rat synaptosomes. The conditions noted are these: Brain. Put shortly:
as §2

For assay [4], the species on record is Rattus norvegicus. The experiment in a line: Inhibitory concentration against [3H]- DA uptake in crude rat synaptosomes. The conditions noted are these: Brain. Put shortly:
as §2

Assay [5] relates to Rattus norvegicus. The experiment in a line: Number of animals tested to that of number of animals disrupted in S-1c trained at 0.215 mg/kg; Number of animals tested=10. Put shortly: (§3)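 Drug-discrimination rats were male Sprague-Dawley, 175–200 g, kept at about 80% of free-feeding weight. They were trained against saline on (S)-1c·HCl 1.75 mg/kg, 3·HCl 1.71 mg/kg or (S)-amphetamine sulfate 1 mg/kg. Test drug was given ip in 0.9% saline at 1 mL/kg, 30 min before sessions run under extinction. A session ended at 50 presses on one lever; failing 50 presses within 5 min was scored as disrupted.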

Assay [6] concerns Rattus norvegicus. The experiment in a line: Number of animals tested to that of number of animals disrupted in 3 trained at 0.108 mg/kg; Number of animals tested=8. Put shortly:
as §3

For assay [7], the system named is Rattus norvegicus. The experiment in a line: Number of animals tested to that of number of animals disrupted in 3 trained at 0.214 mg/kg; Number of animals tested=12. Put shortly: as §3
In assay [8] the test system is Rattus norvegicus. The experiment in a line: Number of animals tested to that of number of animals disrupted in 3 trained at 0.429 mg/kg; Number of animals tested=12. Put shortly:
as §3

Assay [9] has as its system Rattus norvegicus. The experiment in a line: Number of animals tested to that of number of animals disrupted in 3 trained at 0.643 mg/kg; Number of animals tested=12. Put shortly:
as §3

In assay [10] the test system is Rattus norvegicus. The experiment in a line: Number of animals tested to that of number of animals disrupted in 3 trained at 0.857 mg/kg; Number of animals tested=12. Put shortly: as §3
In assay [11] the test system is Rattus norvegicus. The experiment in a line: Number of animals tested to that of number of animals disrupted in S-1c trained at 0.643 mg/kg; Number of animals tested=12.
Assay [12] has as its system Rattus norvegicus. The experiment in a line: Number of animals tested to that of number of animals disrupted in S-1c trained at 0.857 mg/kg; Number of animals tested=11. Put shortly:
as §3

The test system of assay [13] is Rattus norvegicus. The experiment in a line: Number of animals tested to that of number of animals disrupted in 3 trained at 1.286 mg/kg; Number of animals tested=8. Put shortly: as §3
For assay [14], the system named is Rattus norvegicus. The experiment in a line: Number of animals tested to that of number of animals disrupted in S-1c trained at 0.429 mg/kg; Number of animals tested=10. Put shortly: as §3
Assay [15] has as its system Rattus norvegicus. The experiment in a line: Tested for drug-discrimination stimulus effect at 0.215 mg/kg in S-1c trained animals; 0.23-0.57. Put shortly:
as §1

For assay [16], the system named is Rattus norvegicus. The experiment in a line: Percentage of nondisrupted animals selecting drug liver in 3 trained at 0.429 mg/kg; SDL. Put shortly:
(§4)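 Rats and training are as above: male Sprague-Dawley, food-restricted, with training doses per drug group. Test drug was given ip in saline 30 min before extinction sessions. %SDL is the share of nondisrupted rats reaching 50 presses on the drug lever. A rat not completing 50 presses in 5 min was scored as disrupted.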

Assay [17] has as its system Rattus norvegicus. The experiment in a line: Percentage of nondisrupted animals selecting drug liver in 3 trained at 0.643 mg/kg; SDL. Put shortly: as §4
In assay [18] the test system is Rattus norvegicus. The experiment in a line: Percentage of nondisrupted animals selecting drug liver in 3 trained at 1.286 mg/kg; SDL. Put shortly: as §4
Assay [19] concerns Rattus norvegicus. The experiment in a line: Percentage of nondisrupted animals selecting drug liver in S-1c trained at 0.108 mg/kg; SDL. Put shortly: as §4
For assay [20], the system named is Rattus norvegicus. The experiment in a line: Percentage of nondisrupted animals selecting drug liver in S-1c trained at 0.215 mg/kg; SDL. Put shortly: as §4
The test system of assay [21] is Rattus norvegicus. The experiment in a line: Percentage of nondisrupted animals selecting drug liver in S-1c trained at 0.429 mg/kg; SDL.
The test system of assay [22] is Rattus norvegicus. The experiment in a line: Percentage of nondisrupted animals selecting drug liver in S-1c trained at 0.643 mg/kg; SDL.
For assay [23], the system named is Rattus norvegicus. The experiment in a line: Percentage of nondisrupted animals selecting drug liver in S-1c trained at 0.857 mg/kg; SDL.
Assay [24] concerns Rattus norvegicus. The experiment in a line: Percentage of nondisrupted animals selecting drug liver in 3 trained at 0.108 mg/kg; SDL. Put shortly: as §4
The test system of assay [25] is Rattus norvegicus. The experiment in a line: Percentage of nondisrupted animals selecting drug liver in 3 trained at 0.214 mg/kg; SDL. Put shortly:
as §4

The subject of assay [26] is Rattus norvegicus. The experiment in a line: Number of animals tested to that of number of animals disrupted in S-1c trained at 0.108 mg/kg; Number of animals tested=7. Put shortly:
as §3

Assay [27] relates to Rattus norvegicus. The experiment in a line: Percentage of nondisrupted animals selecting drug liver in 3 trained at 0.857 mg/kg; SDL. Put shortly: as §4
For assay [28], the species on record is Rattus norvegicus. The experiment in a line: Tested for drug-discrimination stimulus effect in 3-trained rats.

Molecule `CCC(Cc1ccc2c(c1)OCO2)NC` (stereo unspecified) returned an ED50 in the assay listed under Rattus norvegicus [1] of 0.79 mg/kg.

Consider `CC(N)Cc1ccc2c(c1)OCO2` (stereo unspecified) [TENAMFETAMINE], for which the IC50 in the assay filed under Rattus norvegicus [2] was 369 nM; in the assay filed under Rattus norvegicus [3], 629 nM; in the assay filed under Rattus norvegicus [4], 1360 nM.

Turning to `CC(N)Cc1ccc2c(c1)OCC2` (stereo unspecified), the Activity is 3 in the assay with Rattus norvegicus [5]; 6 in the assay on Rattus norvegicus [6]; 6 in the assay with Rattus norvegicus [7]; 6 in the assay on Rattus norvegicus [8]; 5 with Rattus norvegicus [9]; 2 with Rattus norvegicus [10]. Further, the Activity with Rattus norvegicus [11] stood at 4; in the assay on Rattus norvegicus [12], 5; with Rattus norvegicus [13], 6; in the assay on Rattus norvegicus [14], 3; in the assay on Rattus norvegicus [26], 2. The same molecule displayed an ED50 in the assay with Rattus norvegicus [15] of 0.4 mg/kg. The IC50 in the assay filed under Rattus norvegicus [2] came to 322 nM; in the assay listed under Rattus norvegicus [3], 980 nM; in the assay filed under Rattus norvegicus [4] it was 2000 nM. For the same molecule, the SDL turned out to be 83% in the assay on Rattus norvegicus [16]; 100% in the assay on Rattus norvegicus [17]; 100% in the assay with Rattus norvegicus [18]; 0% in the assay with Rattus norvegicus [19]; 14% in the assay with Rattus norvegicus [20]; 57% in the assay on Rattus norvegicus [21]. Further, the SDL with Rattus norvegicus [22] was found to be 88%; with Rattus norvegicus [23], 100%; in the assay on Rattus norvegicus [24], 0%; with Rattus norvegicus [25], 17%; in the assay with Rattus norvegicus [27], 90%.

Consider `COc1cc2c(cc1C)CC(N)C2` (stereo unspecified), for which the ED50 in the assay filed under Rattus norvegicus [28] was 0.56 mg/kg.

What is called ED50 is the dose that gives a 50% effect, or the effect in half of the subjects. Read a low ED50 as greater potency. Broadly, the IC50 is the concentration needed to halve the response being measured. A low value points to greater potency.
